{"data": "Results collected from several papers", "PDE4D": "3',5'-cyclic-AMP phosphodiesterase 4D (PDE4D, Homo sapiens, UniProt Q08499)", "F2": "Prothrombin (F2, Homo sapiens, UniProt P00734)", "CDK7 with cyclin H": "Cyclin-dependent kinase 7, with cyclin H (CDK7, Homo sapiens, UniProt P50613)", "SYK": "Tyrosine-protein kinase SYK (SYK, Homo sapiens, UniProt P43405)", "HTR1B": "5-hydroxytryptamine receptor 1B (HTR1B, Homo sapiens, UniProt P28222)", "note": "Protocols differ between the studies behind these lines."}
{"Compound": "COc1ccc(-c2coc3cc(O)ccc3c2=O)cc1", "target": "PDE4D", "observed": "enzyme activity", "action": "inhibitor", "method": "radiometric", "concentration": "50 µM", "inhibition": "5.54%"}
{"Compound": "O=C(Nc1cccnn1)N1CCN([C@@H]2CCOc3cc(C(F)(F)F)ccc32)CC1", "target": "PDE4D", "observed": "enzyme activity", "action": "inhibitor", "concentration": "20 µM", "inhibition": "1%"}
{"Compound": "COc1cc(Nc2ncc(F)c(Nc3ccc4c(n3)NC(=O)C(C)(C)O4)n2)cc(OC)c1OC", "target": "Mitogen-activated protein kinase 7 (MAPK7, Homo sapiens, UniProt Q13164)", "observed": "binding", "method": "competition with immobilised ligand", "concentration": "10 µM", "inhibition": "19%"}
{"Compound": "CN(C)C(=O)COC(=O)Cc1ccc(OC(=O)c2ccc(NC(=N)N)cc2)cc1", "target": "F2", "observed": "enzyme activity", "action": "inhibitor", "concentration": "50 µM", "inhibition": "99.1%"}
{"Compound": "COc1cc([C@@H]2c3cc4c(cc3[C@H](O)[C@H]3COC(=O)[C@H]23)OCO4)cc(OC)c1OC", "target": "CDK7 with cyclin H", "observed": "enzyme activity", "action": "inhibitor", "method": "ADP detection", "concentration": "10 µM", "inhibition": "17.2%"}
{"Compound": "C#Cc1n[nH]c2c(-c3cn([C@@H](C)c4ccccc4)c(=O)[nH]c3=O)cc(F)cc12", "target": "SYK", "observed": "enzyme activity", "action": "inhibitor", "concentration": "0.1 µM", "inhibition": "1.6%"}
{"Compound": "c1ccc(C(NCCNC(c2ccccc2)c2ccccc2)c2ccccc2)cc1", "target": "3-hydroxy-3-methylglutaryl-coenzyme A reductase (HMGCR, Homo sapiens, UniProt P04035)", "observed": "enzyme activity", "action": "inhibitor", "concentration": "10 µM", "inhibition": "-2%"}
{"Compound": "COC(=O)c1cc(O)c(O)c(O)c1", "target": "PDE4D", "observed": "enzyme activity", "action": "inhibitor", "method": "radiometric", "concentration": "50 µM", "inhibition": "-5.1%"}
{"Compound": "CC[C@@]1(O)C(=O)OCc2c1cc1n(c2=O)Cc2cc3ccccc3nc2-1", "target": "CDK7 with cyclin H", "observed": "enzyme activity", "action": "inhibitor", "method": "ADP detection", "concentration": "10 µM", "inhibition": "20.7%"}
{"Compound": "O=C(/C=C/c1ccc(O)cc1)c1ccc(O)cc1O", "target": "PDE4D", "observed": "enzyme activity", "action": "inhibitor", "method": "radiometric", "concentration": "5 µM", "inhibition": "-6.18%"}
{"Compound": "O=C(Nc1ccc2c(c1)B(O)OC2)c1cccc(OCc2ccc(Cl)cc2)c1", "target": "F2", "observed": "enzyme activity", "action": "inhibitor", "concentration": "50 µM", "inhibition": "13.7%"}
{"Compound": "Clc1ccc2c(C3CCN(CCc4c[nH]c5ccccc45)CC3)c[nH]c2c1", "target": "HTR1B", "observed": "ligand displacement", "method": "radioligand", "concentration": "10 µM", "inhibition": "100%"}
{"Compound": "C#Cc1n[nH]c2c(-c3cn(C(C)c4ccccn4)c(=O)[nH]c3=O)cc(F)cc12 (stereo not drawn)", "target": "SYK", "observed": "enzyme activity", "action": "inhibitor", "concentration": "1 µM", "inhibition": "-7.5%"}
{"Compound": "COc1c(-c2ccc3c(c2)OCO3)oc2c(ccc3occc32)c1=O", "target": "CDK7 with cyclin H", "observed": "enzyme activity", "action": "inhibitor", "method": "ADP detection", "concentration": "10 µM", "inhibition": "30.4%"}
{"Compound": "COc1cc(O)ccc1/C=C/C(=O)c1ccc(O)cc1", "target": "PDE4D", "observed": "enzyme activity", "action": "inhibitor", "method": "radiometric", "concentration": "50 µM", "inhibition": "62.8%"}
{"Compound": "COc1cc(CNC(=O)CCCC/C=C/C(C)C)ccc1O", "target": "CDK7 with cyclin H", "observed": "enzyme activity", "action": "inhibitor", "method": "ADP detection", "concentration": "10 µM", "inhibition": "31.4%"}
{"Compound": "CCOC(=O)C1=C(C)NC(c2ccccc2)=C(C(=O)OCc2ccccc2)C1C#Cc1ccccc1 (stereo not drawn)", "target": "Adenosine receptor A2a (Adora2a, Mus musculus, UniProt Q60613)", "observed": "ligand displacement", "method": "radioligand", "concentration": "10 µM", "setting": "cell membranes", "inhibition": "0%"}
{"Compound": "O=c1c(O[C@@H]2O[C@H](CO)[C@@H](O)[C@H](O)[C@H]2O)c(-c2ccc(O)cc2)oc2cc(O)cc(O)c12", "target": "PDE4D", "observed": "enzyme activity", "action": "inhibitor", "method": "radiometric", "concentration": "50 µM", "inhibition": "20.2%"}
{"Compound": "C=C[C@H]1C[N@@]2CC[C@H]1C[C@@H]2[C@@H](O)c1ccnc2ccccc12", "target": "CDK7 with cyclin H", "observed": "enzyme activity", "action": "inhibitor", "method": "ADP detection", "concentration": "10 µM", "inhibition": "12.9%"}
{"Compound": "O=c1c(O)c(-c2ccc(O)c(O)c2)oc2cc(O)cc(O)c12", "target": "PDE4D", "observed": "enzyme activity", "action": "inhibitor", "method": "radiometric", "concentration": "5 µM", "inhibition": "75.2%"}
{"Compound": "C[C@H](C(=O)N[C@H]1COc2ccccc2[C@@H]1S(C)(=O)=O)c1ccc(F)cc1", "target": "Protein phosphatase 3 catalytic subunit alpha (PPP3CA, Homo sapiens, UniProt Q08209)", "observed": "enzyme activity", "action": "inhibitor", "concentration": "10 µM", "inhibition": "8%"}
{"Compound": "CN1CCc2cc3c(cc2[C@H]1[C@@H]1OC(=O)c2c1ccc1c2OCO1)OCO3", "target": "CDK7 with cyclin H", "observed": "enzyme activity", "action": "inhibitor", "method": "ADP detection", "concentration": "10 µM", "inhibition": "22%"}
{"Compound": "Cc1cc(O)c2c(c1)C(=O)c1cc(O)cc(O)c1C2=O", "target": "PDE4D", "observed": "enzyme activity", "action": "inhibitor", "method": "radiometric", "concentration": "50 µM", "inhibition": "45.4%"}
{"Compound": "COc1cc2c3c(c1OC)-c1cc4c(cc1CC3N(C)CC2)OCO4 (racemic)", "target": "HTR1B", "observed": "ligand displacement", "method": "radioligand", "concentration": "10 µM", "inhibition": "100%"}
{"Compound": "C=CCc1ccc(O)c(-c2ccc(O)c(CC=C)c2)c1", "target": "PDE4D", "observed": "enzyme activity", "action": "inhibitor", "method": "radiometric", "concentration": "50 µM", "inhibition": "25.6%"}
{"Compound": "Cn1cc(-c2cccc(N3CCc4c(sc5c4CC(C)(C)C5)C3=O)c2CO)cc(Nc2ccncn2)c1=O", "target": "Protein kinase C gamma type (PRKCG, Homo sapiens, UniProt P05129)", "observed": "enzyme activity", "action": "inhibitor", "concentration": "1 µM", "inhibition": "-1%"}
{"Compound": "C[C@@H]1CC[C@@]2(NC1)O[C@H]1C[C@H]3[C@@H]4CC=C5C[C@@H](O)CC[C@]5(C)[C@H]4CC[C@]3(C)[C@H]1[C@@H]2C", "target": "CDK7 with cyclin H", "observed": "enzyme activity", "action": "inhibitor", "method": "ADP detection", "concentration": "10 µM", "inhibition": "22.4%"}
